Data on two compounds can be found in ChEMBL document CHEMBL4834477, “Synthesis and biological evaluation of novel purinyl quinazolinone derivatives as PI3Kδ-specific inhibitors for the treatment of hematologic malignancies” (Bioorg Med Chem, 2021).

Series [1] deals with T1, Phosphatidylinositol 4,5-bisphosphate 3-kinase catalytic subunit delta isoform (Homo sapiens) (UniProt O00329).
T1 sequence (whole entry): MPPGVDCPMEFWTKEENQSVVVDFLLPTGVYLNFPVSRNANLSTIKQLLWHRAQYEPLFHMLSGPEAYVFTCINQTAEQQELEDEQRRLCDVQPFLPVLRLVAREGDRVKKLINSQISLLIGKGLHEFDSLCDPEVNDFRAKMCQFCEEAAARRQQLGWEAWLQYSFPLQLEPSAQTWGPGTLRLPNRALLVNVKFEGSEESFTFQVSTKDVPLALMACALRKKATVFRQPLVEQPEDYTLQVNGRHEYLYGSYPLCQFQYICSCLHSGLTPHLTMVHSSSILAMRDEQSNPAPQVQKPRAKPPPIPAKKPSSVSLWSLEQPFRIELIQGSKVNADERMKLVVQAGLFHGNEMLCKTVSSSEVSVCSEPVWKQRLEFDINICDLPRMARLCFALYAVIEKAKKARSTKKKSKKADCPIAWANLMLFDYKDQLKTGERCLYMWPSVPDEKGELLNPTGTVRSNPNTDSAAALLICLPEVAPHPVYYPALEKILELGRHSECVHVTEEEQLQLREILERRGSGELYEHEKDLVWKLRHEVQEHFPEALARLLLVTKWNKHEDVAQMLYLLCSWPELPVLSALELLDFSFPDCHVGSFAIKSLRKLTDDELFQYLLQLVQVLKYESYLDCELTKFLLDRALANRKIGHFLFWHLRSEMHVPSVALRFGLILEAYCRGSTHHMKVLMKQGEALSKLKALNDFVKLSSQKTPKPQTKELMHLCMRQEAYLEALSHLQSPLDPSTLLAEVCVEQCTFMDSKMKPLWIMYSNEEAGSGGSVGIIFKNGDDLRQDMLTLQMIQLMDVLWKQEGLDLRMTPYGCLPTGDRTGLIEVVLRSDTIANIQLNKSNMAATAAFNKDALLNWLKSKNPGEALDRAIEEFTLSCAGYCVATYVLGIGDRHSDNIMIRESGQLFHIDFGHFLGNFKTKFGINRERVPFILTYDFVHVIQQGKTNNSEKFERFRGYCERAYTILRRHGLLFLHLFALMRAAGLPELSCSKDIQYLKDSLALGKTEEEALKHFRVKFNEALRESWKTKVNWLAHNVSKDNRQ
Kind of series: Inhibition of PI3Kdelta in human SU-DHL-5 cells assessed as inhibition of AKT phosphorylation at Thr308 residue at 1 to 5 uM measured after 3 hrs by western blot assay. The format is cell-based. To be noted: dose 1-5 µM. Put shortly:
(§1)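 Treatment lasted 3 h: SUDHL-5 at 1 μM, MOLT-4 at 5 μM. Cells washed twice in cold PBS and lysed. Proteins resolved on 10–12% SDS-PAGE and blotted to PVDF. Probed for p-AKT S473, p-AKT T308, p-S6 and p-4E-BP1, with β-actin as loading control.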

The test system of series [2] is MOLT-4. Kind of series: Antiproliferative activity against human MOLT-4 cells assessed as cell viability at 20 uM by CellTiter-Glo luminescent cell viability assay (reference value: 100%). It is filed as functional. To be noted: read-out: Activity.
Series [3] can be described thus: Cytotoxicity against human MRC5 cells assessed as inhibition of cell viability at 20 uM measured after 48 hrs by MTT assay. To be noted: read-out: INH. It is filed as cell-based. Put shortly:
(§2)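 MTT assay in MRC-5 cells seeded at 2×10^6 cells/mL. Compound given in 1% FBS EMEM for 48 h at 37 °C in CO2. MTT solution then added for 3 h at 37 °C. Medium removed and formazan dissolved in DMSO.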

Series [4] is described as follows: AUC (last) in Sprague-Dawley rat at 3 mg/kg, po measured for 24 hrs by LC-MS/MS analysis. The format is ADME, organism-based. Set-up: route oral, time 24 hrs, dose 3 mg/kg. To be noted: in vivo. A digest of the protocol:
(§3)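 Sprague-Dawley rats dosed orally at 1 or 3 mg/kg, three animals per group. Blood sampled at 0.25, 0.5, 1, 2, 4, 8 and 24 h post-dose. Plasma separated by centrifugation, extracted and quantified by LC-MS/MS. PK parameters (Cmax, AUClast, Tmax, t1/2) derived by non-compartmental software.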

Series [5] concerns MOLT-4. In words: Induction of apoptosis in human MOLT-4 cells assessed as viable cells at 20 uM measured after 24 hrs by AnnexinV-FITC/PI staining based flowcytometry method (reference value: 95.3%). It is filed as functional. To be noted: read-out: Activity. Put shortly:
(§4)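 Cells exposed to 20 μM compound for 24 h, washed with cold PBS, and stained with Annexin V-FITC and propidium iodide for 15 min at room temperature. Viable, early apoptotic, late apoptotic and necrotic populations quantified by flow cytometry.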

Series [6] deals with T1, Phosphatidylinositol 4,5-bisphosphate 3-kinase catalytic subunit delta isoform (Homo sapiens). In words: Inhibition of PI3Kdelta in human MOLT-4 cells assessed as inhibition of AKT phosphorylation at Thr308 residue at 1 to 5 uM measured after 3 hrs by western blot assay. The format is cell-based. To be noted: dose 1-5 µM. Put shortly:
as §1

Series [7] can be described thus: Cmax in Sprague-Dawley rat at 3 mg/kg, po measured for 24 hrs by LC-MS/MS analysis. The format is ADME, organism-based. Set-up: route oral, time 24 hrs, dose 3 mg/kg. To be noted: in vivo. Put shortly: as §3
The subject of series [8] is MOLT-4. In words: Induction of apoptosis in human MOLT-4 cells assessed as early apoptotic cells at 20 uM measured after 24 hrs by AnnexinV-FITC/PI staining based flowcytometry method (reference value: 2.04%). It is filed as functional. Put shortly: as §4
In series [9] the test system is MOLT-4. Kind of series: Induction of apoptosis in human MOLT-4 cells assessed as necrotic cells at 20 uM measured after 24 hrs by AnnexinV-FITC/PI staining based flowcytometry method (reference value: 0.51%). It is filed as functional. Put shortly: as §4
Series [10] deals with SU-DHL10. In words: Induction of apoptosis in human SU-DHL-10 cells assessed as early apoptotic cells at 20 uM measured after 24 hrs by AnnexinV-FITC/PI staining based flowcytometry method (reference value: 6.32%). It is filed as functional. A digest of the protocol: as §4
Series [11] deals with MRC5. Kind of series: Cytotoxicity against human MRC5 cells assessed as inhibition of cell viability measured after 48 hrs by MTT assay. It is filed as cell-based. To be noted: MRC5, 48 h. A digest of the protocol: as §2
In series [12] the test system is SU-DHL10. In words: Induction of apoptosis in human SU-DHL-10 cells assessed as necrotic cells at 20 uM measured after 24 hrs by AnnexinV-FITC/PI staining based flowcytometry method (reference value: 0.2%). The format is functional. Put shortly:
as §4

The test system of series [13] is MOLT-4. Kind of series: Induction of apoptosis in human MOLT-4 cells assessed as late apoptotic cells at 20 uM measured after 24 hrs by AnnexinV-FITC/PI staining based flowcytometry method (reference value: 2.17%). The format is functional. Put shortly: as §4
In series [14] the target is T1, Phosphatidylinositol 4,5-bisphosphate 3-kinase catalytic subunit delta isoform (Homo sapiens). Kind of series: Inhibition of PI3Kdelta in human SU-DHL-5 cells assessed as inhibition of 4EBP1 phosphorylation at 1 to 5 uM measured after 3 hrs by western blot assay. To be noted: dose 1-5 µM. It is filed as cell-based. Put shortly: as §1
For series [15] the target is unchanged. Kind of series: Inhibition of PI3Kdelta in human MOLT-4 cells assessed as inhibition of AKT phosphorylation at Ser473 residue at 1 to 5 uM measured after 3 hrs by western blot assay. To be noted: dose 1-5 µM. It is filed as cell-based. A digest of the protocol: as §1
The target is the same in series [16]. Kind of series: Inhibition of PI3Kdelta in human SU-DHL-5 cells assessed as inhibition of AKT phosphorylation at Ser473 residue at 1 to 5 uM measured after 3 hrs by western blot assay. The format is cell-based. To be noted: dose 1-5 µM. A digest of the protocol:
as §1

Series [17] has the same target. Kind of series: Inhibition of PI3Kdelta in human MOLT-4 cells assessed as inhibition of S6 phosphorylation at 1 to 5 uM measured after 3 hrs by western blot assay. It is filed as cell-based. To be noted: dose 1-5 µM. A digest of the protocol: as §1
Series [18] shares this target. Kind of series: Inhibition of PI3Kdelta in human MOLT-4 cells assessed as inhibition of 4EBP1 phosphorylation at 1 to 5 uM measured after 3 hrs by western blot assay. The format is cell-based. To be noted: dose 1-5 µM. Put shortly:
as §1

Each structure is given as a SMILES string. The source made the active and inactive calls. The calls are words filed in the database; no cut-off is given here.

`O=c1c2c(F)cccc2nc([C@@H](Nc2ncnc3nc[nH]c23)C2CC2)n1-c1ccccc1`: the inhibition result in series [1], in series [6], in series [14], in series [15], in series [16] and in series [17] was “Active” throughout. The inhibition result in [18] was “Active”. Further, the viability at 20 µM is 63.1% in [2] and 49.5% in series [5]. The cytotoxicity at 48 h, 20 µM in series [3] amounted to 3.93%. Moreover, the AUC(0-t) at 24 h in series [4] was 255 ng·h/mL. The compound also yielded a Cmax in [7] of 41.9 ng/mL. Besides, the Activity in series [8] came out at 17.8%; in series [9], 2.47%; in series [10], 54.3%; in [12] it was 1.77%; in [13], 30.3%. Besides, the IC50 in series [11] is above 100 µM.

For `Cc1cccc2nc([C@@H](Nc3ncnc4nc[nH]c34)C3CC3)n(-c3ccccc3)c(=O)c12`, the inhibition result in [1], in [6], in series [14], in series [15], in [16] and in series [17] was “Active” throughout. In [18], the inhibition result is “Active”. Moreover, the viability at 20 µM in series [2] is 14.6%; in series [5] it was 41%. Besides, the cytotoxicity at 48 h, 20 µM in [3] was 23.1%. Moreover, in series [4], the AUC(0-t) at 24 h is 37.2 ng·h/mL. The same compound returned a Cmax in series [7] of 11.1 ng/mL. Also, the Activity is on record as 13.4% in series [8]; 3.3% in [9]; 34.9% in [10]; 4.16% in series [12]; 42.3% in series [13]. For the same compound, the IC50 in series [11] worked out at 49.1 µM.
